We go through one molecule from ChEMBL document CHEMBL1158629, “Synthesis, in vitro and in vivo evaluation of [11C]MMTP: a potential PET ligand for mGluR1 receptors” (Bioorg Med Chem Lett, 2010).

What all share (type): ADME, organism-based
A short description of data set [1]: Ratio of drug uptake in hippocampus to cerebellum of baboon brain at 5 +/- 0.5 mCi, iv after 85 mins. Conditions: papio hamadryas, in vivo. In short, it runs like this:
(§1)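 Fasted baboons were immobilized with ketamine (10 mg/kg, i.m.) and maintained on 1.5~2.0 % isoflurane via endotracheal tube. Core temperature was held at 37°C on a heated water blanket during PET scanning.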

A short description of data set [2]: Metabolic stability in baboon brain assessed as compound remaining at 5 +/- 0.5 mCi, iv after 90 mins. Conditions: papio hamadryas, in vivo, 1.5 h.
Data set [3] in a line: Ratio of drug uptake in caudate to cerebellum of baboon brain at 5 +/- 0.5 mCi, iv after 35 mins. Conditions: papio hamadryas, in vivo. In short, it runs like this: as §1
Data set [4] can be described thus: Ratio of drug uptake in caudate to cerebellum of baboon brain at 5 +/- 0.5 mCi, iv after 85 mins. Particulars: papio hamadryas, in vivo. In short, it runs like this: as §1
A short description of data set [5]: Ratio of drug uptake in frontal cortex to cerebellum of baboon brain at 5 +/- 0.5 mCi, iv after 85 mins. Particulars: papio hamadryas, in vivo. In short, it runs like this: as §1
A short description of data set [6]: Ratio of drug uptake in amygdala to cerebellum of baboon brain at 5 +/- 0.5 mCi, iv after 85 mins. Conditions: papio hamadryas, in vivo. In short, it runs like this: as §1
Data set [7] can be described thus: Ratio of drug uptake in frontal cortex to cerebellum of baboon brain at 5 +/- 0.5 mCi, iv after 35 mins. Conditions: papio hamadryas, in vivo. In short, it runs like this: as §1
The nature of data set [8]: Metabolic stability in baboon brain assessed as compound remaining at 5 +/- 0.5 mCi, iv after 30 mins. Particulars: papio hamadryas, in vivo, 0.5 h.
Data set [9] can be described thus: Ratio of drug uptake in putamen to cerebellum of baboon brain at 5 +/- 0.5 mCi, iv after 85 mins. Particulars: papio hamadryas, in vivo. In short, it runs like this:
as §1

Data set [10] can be described thus: Ratio of drug uptake in putamen to cerebellum of baboon brain at 5 +/- 0.5 mCi, iv after 35 mins. Conditions: papio hamadryas, in vivo. In short, it runs like this:
as §1

Data set [11] in a line: Ratio of drug uptake in caudate to cerebellum of baboon brain at 5 +/- 0.5 mCi, iv after 65 mins. Particulars: papio hamadryas, in vivo, pooled result: one value given for 5 cell lines, strains, targets or settings. In short, it runs like this: as §1
A short description of data set [12]: Ratio of drug uptake in hippocampus to cerebellum of baboon brain at 5 +/- 0.5 mCi, iv after 35 mins. Particulars: papio hamadryas, in vivo. In short, it runs like this:
as §1

The nature of data set [13]: Ratio of drug uptake in amygdala to cerebellum of baboon brain at 5 +/- 0.5 mCi, iv after 35 mins. Conditions: papio hamadryas, in vivo. In short, it runs like this:
as §1

For `CN(C)c1ccnc2sc3c(=O)n(-c4ccc(O[11CH3])cc4)cnc3c12`, the Ratio is 1.6 in data set [1]; 2 in [3]; 1.6 in data set [4]; 1.6 in [5]; 1.6 in data set [6]; 2 in data set [7]. Also, the Ratio was found to be 1.6 in data set [9]; 2 in [10]; 1.65 in data set [11]; 2 in data set [12]; 2 in data set [13]. Further, the Stability stood at 30% in data set [2] and 45% in data set [8].
